In one series the test system is PC-9. Put plainly: Antiproliferative activity against human PC9 cells assessed as reduction in cell viability after 72 hrs by MTS assay. Format: functional, cell-based. As to conditions: PC-9, 72 h. In outline:
(§1)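 Cells plated at 2000/well, cultured overnight, then exposed to a range of compound concentrations for 72 h. MTS reagent added for 1–4 h at 37 °C and absorbance read at 490 nm. Cultured in RPMI 1640 or DMEM with 10% heat-inactivated FBS under 5% CO2. Data are the mean of three determinations.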
A general note: Tetrazolium dyes change colour on reduction, which living cells bring about.

The subject of series [1] is NCI-H1975. In words: Antiproliferative activity against human NCI-H1975 cells assessed as reduction in cell viability after 72 hrs by MTS assay. Format: functional, cell-based. As to conditions: NCI-H1975, 72 h. In outline: as §1
The next series concerns BT-549. In words: Antiproliferative activity against human BT549 cells assessed as reduction in cell viability after 72 hrs by MTS assay. The format is functional, cell-based. As to conditions: BT-549, 72 h. The gist of the method:
as §1

The test system of another series is Hs-578T. Put plainly: Antiproliferative activity against human Hs578T cells assessed as reduction in cell viability after 72 hrs by MTS assay. Format: functional, cell-based. In outline:
as §1

The next series has as its system MDA-MB-231. In words: Antiproliferative activity against human MDA-MB-231 cells assessed as reduction in cell viability after 72 hrs by MTS assay. The format is functional, cell-based. Particulars: MDA-MB-231, 72 h. In outline: as §1
Series [2] in a line: Antiproliferative activity against human 37T cells assessed as reduction in cell viability after 72 hrs by MTS assay. The format is functional, cell-based. In outline:
as §1

The next series relates to KB. In words: Antiproliferative activity against human KB cells assessed as reduction in cell viability after 72 hrs by MTS assay. Format: functional, cell-based. The gist of the method:
as §1

The test system of another series is DU-145. Put plainly: Antiproliferative activity against human DU145 cells assessed as reduction in cell viability after 72 hrs by MTS assay. Format: functional, cell-based. As to conditions: DU-145, 72 h. The gist of the method:
as §1

In a further series the test system is CCRF-CEM. In words: Antiproliferative activity against human CCRF-CEM cells assessed as reduction in cell viability after 72 hrs by MTS assay. Format: functional, cell-based. The gist of the method: as §1
Series [3] can be described thus: Cytotoxicity against human NHFB cells assessed as reduction in cell viability after 72 hrs by MTS assay. Format: cell-based. In outline:
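Cells plated at 2000 per well, cultured overnight, then exposed to a range of compound concentrations for 72 h. MTS reagent added, 1–4 h at 37 °C, absorbance read at 490 nm. Mean of three determinations.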

Series [4] has as its system NCI-H1975. In words: Antitumour activity against human NCI-H1975 cells xenografted in Balb/c mouse assessed as reduction in tumour size at 4 mg/kg, ip administered 3 times per week and measured on day 25 (reference value: 1749 +/- 234.5 mm3). The format is functional. (A xenograft is tissue or cells of one species grown in another, often human tumour cells in immunodeficient mice.)

Series [5] concerns NCI-H1975. Put plainly: Induction of apoptosis in human NCI-H1975 cells assessed as cleaved caspase 3 expression at 40 nM by immunoblotting analysis. The format is functional, cell-based. Particulars: TDE = time-dependent effect. (In general: In western blotting, separated proteins are transferred to a membrane and probed.)
Series [6] relates to CL1-0. Put plainly: Induction of apoptosis in human CL1-0 cells assessed as cleaved caspase 9 after 24 hrs by immunoblotting analysis. The format is functional, cell-based.
The test system of series [7] is CL1-0. Put plainly: Induction of apoptosis in human CL1-0 cells assessed as bax protein expression after 24 hrs by immunoblotting analysis. The format is functional, cell-based.
Series [8] deals with NCI-H1975. Put plainly: Induction of apoptosis in human NCI-H1975 cells assessed as caspase 8 activation at 40 to 80 nM after 24 hrs by immunoblotting analysis. Format: functional, cell-based.
Series [9] relates to NCI-H1975. Put plainly: Induction of apoptosis in human NCI-H1975 cells assessed as increase in cytochrome c level in cytosol at 40 to 80 nM after 24 hrs by immunoblotting analysis. Format: functional, cell-based.
Series [10] relates to CL1-0. Put plainly: Cell cycle arrest in human CL1-0 cells assessed as increase in cell population at G2/M phase after 24 hrs by propidium iodide-staining based flow cytometry. Format: functional. The gist of the method:
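Cells treated for 24 h, then trypsinized and fixed overnight in ice-cold 70% ethanol. Stained for 30 min with propidium iodide (10 µg/mL) plus RNase (20 µg/mL), and DNA content measured by flow cytometry. Mean ± SD.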

Series [11] deals with CL1-0. Put plainly: Induction of mitotic arrest in human CL1-0 cells assessed as increase in phospho-histone H3 expression at 20 to 40 nM after 24 hrs by immunoblotting analysis. The format is functional, cell-based.
Series [12] deals with Tubulin alpha (Homo sapiens) (UniProt P0DPH7+P68366+Q71U36+P68363+Q9BQE3+Q6PEY2+A6NHL2+Q9NY65). In words: Induction of microtubule depolymerization in human NCI-H1975 cells assessed as increase in alpha tubulin soluble form by immunoblot analysis. Format: cell-based. In outline:
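Lysate spun at 16,000 rpm for 15 min at room temperature. Soluble (monomer) and particulate (polymer) fractions immunoblotted for α-tubulin.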

Series [13] addresses Tubulin beta (Homo sapiens) (UniProt P68371+Q9H4B7+Q13509+P04350+Q3ZCM7+P07437+Q13885+Q9BVA1+Q9BUF5+A6NNZ2). Put plainly: Binding affinity to beta tubulin in human NCI-H1975 cells incubated for overnight by immunoblotting based pull down assay. Format: cell-based. In outline: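 H1975 lysate in RIPA buffer with protease inhibitors incubated overnight at 4 °C with compound-conjugated magnetic beads or control beads. Beads washed five times with PBS, and bound proteins detected by SDS-PAGE immunoblotting with ECL.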

The nature of series [14]: Antiproliferative activity against human KBtax cells assessed as reduction in cell viability after 72 hrs by MTS assay. The format is functional, cell-based. The gist of the method: as §1
Series [15] is described as follows: Selectivity index, ratio of IC50 for human KBtax cells to IC50 for human KB cells. The format is functional.
The nature of series [16]: Antiproliferative activity against human KB/VCR cells assessed as reduction in cell viability after 72 hrs by MTS assay. Format: functional, cell-based. The gist of the method:
as §1

Series [17] can be described thus: Selectivity index, ratio of IC50 for human KB/VCR cells to IC50 for human KB cells. The format is functional.
Series [18] is described as follows: Antiproliferative activity against human CCRF-CEM/VBL cells assessed as reduction in cell viability after 72 hrs by MTS assay. The format is functional, cell-based. The gist of the method: as §1
Series [19] can be described thus: Selectivity index, ratio of IC50 for human CCRF-CEM/VBL cells to IC50 for human CCRF-CEM cells. Format: functional.
Series [20] deals with NCI-H1975. In words: Induction of apoptosis in human NCI-H1975 cells assessed as PARP cleavage at 25 to 50 nM after 24 hrs by immunoblotting analysis. The format is functional, cell-based.
Series [21] in a line: Antitumour activity against human KBtax cells xenografted in Balb/c mouse assessed as reduction in tumour size at 8 mg/kg, ip administered 3 times per week and measured after 21 days (reference value: 1109 +/- 128.3 mm3). The format is functional.
A short description of series [22]: Toxicity in Balb/c mouse xenografted with human KBtax cells assessed as serum ALT level at 8 mg/kg, ip administered 3 times per week and measured after 21 days (reference value: 32.7 +/- 4.8 IU/L). Particulars: in vivo, 504 h. Format: organism-based.
A short description of series [23]: Toxicity in Balb/c mouse xenografted with human KBtax cells assessed as serum AST level at 8 mg/kg, ip administered 3 times per week and measured after 21 days (reference value: 94.2 +/- 12.5 IU/L). The format is organism-based. As to conditions: in vivo, 504 h.
Series [24] in a line: Toxicity in Balb/c mouse xenografted with human KBtax cells assessed as serum BUN level at 8 mg/kg, ip administered 3 times per week and measured after 21 days (reference value: 17.8 +/-1.1 mg/dl). As to conditions: in vivo, 504 h. The format is organism-based.
For a further series, the species on record is Homo sapiens. Put plainly: Induction of mitotic arrest in human KBtax cells assessed as increase in p-HH3 expression at 30 to 60 nM after 24 hrs by immunoblotting analysis. The format is functional, cell-based.

The source made the active and inactive calls. No cut-off for these calls is given here.

As to `CCOC(=O)c1ccc2nc(-c3ccccc3)cc(O)c2c1`, the concentration for half-maximal inhibition (IC50) (in general, the concentration that inhibits the measured activity by half) with PC-9 worked out at 17 nM; in the series with NCI-H1975 [1], 33 nM; in the series with BT-549, 33 nM; in the series on Hs-578T, 41 nM; with MDA-MB-231, 55 nM; in series [2], 34 nM. For the same compound, the IC50 with KB is 37 nM; with DU-145, 47 nM; in the series on CCRF-CEM, 45 nM; in [3], more than 10000 nM; in series [14], 30 nM; in series [16], 37 nM. Further, the IC50 in [18] was 44 nM. Besides, the Activity in the series with NCI-H1975 [4] is 871.3 mm3; in the series with NCI-H1975 [5], “Tde”; in the series on CL1-0 [6] it was “Dose-dependent effect”; in the series on CL1-0 [7] it was “Dose-dependent effect”; with CL1-0 [10], “Dose-dependent effect”. Also, the result in the series on NCI-H1975 [8] was inactive. Also, the result (in the series on NCI-H1975 [9]; in the series with CL1-0 [11]; in [12]; in series [13]) was Active. The “Ratio IC50” value in [15] is recorded as 0.81; in [17], 1; in series [19] it was 0.97.

On to `CCOC(=O)c1ccc2[nH]c(-c3cccc(F)c3)cc(=O)c2c1`, for which the IC50 with NCI-H1975 [1] is 24 nM; in the series with BT-549, 21 nM; with Hs-578T, 34 nM; with MDA-MB-231 it was 35 nM; in series [2], 22 nM; in the series with KB, 34 nM. Moreover, the IC50 in the series on CCRF-CEM came out at 20 nM; in series [14] it was 30 nM; in series [16], 35 nM; in series [18] it was 16 nM. In addition, the outcome in the series on NCI-H1975 [20] and in the series filed under Homo sapiens was Active. For the same compound, the “Ratio IC50” value in series [15] was found to be 0.88; in series [17], 1; in series [19] it was 0.8. Moreover, the Activity in [21] turned out to be 528.4 mm3; in series [22], 64 IU/L; in series [23], 120.7 IU/L; in series [24], 18.2 mg/dL.

The values above are taken from ChEMBL document CHEMBL4359883, “4(1H)-quinolone derivatives overcome acquired resistance to anti-microtubule agents by targeting the colchicine site of β-tubulin” (Eur J Med Chem, 2019).
